Results reported in ChEMBL document CHEMBL5329164, “Design, synthesis, and evaluation of BTK-targeting PROTACs with optimized bioavailability in vitro and in vivo” (RSC Med Chem, 2023).
Calls of active or inactive are those of the source. The rule behind the calls is not given here.

How the values were obtained:
[1] = Solubility in DMSO:Cremophor EL:1xPBS mixture at 10 mg/ml; type: physicochemical
[2] = Solubility in DMSO:Cremophor EL:1xPBS mixture at 10 mg/ml incubated for 7 days; type: physicochemical; settings: 168 h, time 7 day
[3] = target: T1, Protein cereblon/Tyrosine-protein kinase BTK (Homo sapiens) (UniProt Q06187+Q96SW2); test: PROTAC activity at CRBN/ BTK in human Ramos cells assessed as induction of BTK degradation at 100 nM incubated for 24 hrs by immunoblot analysis relative to control; type: cell-based
Outline: (§1)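 Ramos cells in supplemented RPMI 1640 were plated at 3×10^5 cells/well and treated with compound for 24 h. Lysates in SDS sample buffer were heated at 100 °C for 15 min and run on 10% SDS-PAGE, then transferred to PVDF. Membranes were probed overnight at 4 °C for BTK, GSPT1 and β-actin.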

[4] = target: T1, Protein cereblon/Tyrosine-protein kinase BTK (Homo sapiens); test: PROTAC activity at CRBN/ BTK in human DOHH-2 cells assessed as induction of BTK degradation at 1.2 to 300 nM incubated for 24 hrs by immunoblot analysis; type: cell-based; settings: dose 1.2-300 nM
Outline: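 DOHH2 cells were grown in RPMI 1640 with 10% FBS, 1% penicillin-streptomycin, 1% nonessential amino acids and 50 µM 2-mercaptoethanol at 37 °C under 5% CO₂. Cells were treated with compound at various concentrations, lysed in SDS buffer and separated on 10% SDS-PAGE. Blots were transferred to PVDF and probed for BTK, with β-actin as loading control.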

[5] = target: T1, Protein cereblon/Tyrosine-protein kinase BTK (Homo sapiens); test: PROTAC activity at CRBN/ BTK in human Ramos cells assessed as induction of BTK degradation at 250 nM incubated for 24 hrs by immunoblot analysis relative to control; type: cell-based; outline: as §1
[6] = target: T1, Protein cereblon/Tyrosine-protein kinase BTK (Homo sapiens); test: PROTAC activity at CRBN/ BTK in human Ramos cells assessed as induction of BTK degradation at 500 nM incubated for 24 hrs by immunoblot analysis relative to control; type: cell-based; outline: as §1
[7] = target: T1, Protein cereblon/Tyrosine-protein kinase BTK (Homo sapiens); test: PROTAC activity at CRBN/ BTK in human Ramos cells assessed as induction of BTK degradation at 300 nM incubated for 24 hrs by immunoblot analysis relative to control; type: cell-based; outline: as §1
[8] = Stability in rat liver microsomes assessed as intrinsic clearance measured per mg protein at 1 uM preincubated for 10 mins followed by reaction initiation measured upto 60 mins in presence of NADPH; type: ADME, Microsome; settings: time < 70 min, read-out: CLH
Outline: (§2)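 Compound at 1 μM final was incubated with 0.5 mg/mL mouse, rat, dog, monkey or human liver microsomes in 100 mM PBS, pH 7.4, with 1 mM NADPH at 37 °C after a 10 min preincubation. Reactions were stopped at 0, 5, 15, 30 and 60 min with ice-cold acetonitrile containing tolbutamide. Supernatants were taken for bioanalysis.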

[9] = Stability in monkey liver microsomes assessed as half life at 1 uM preincubated for 10 mins followed by reaction initiation measured upto 60 mins in presence of NADPH; type: ADME, Macaca mulatta, Microsome; settings: rhesus monkey, time < 70 min; outline: as §2
[10] = Stability in dog liver microsomes assessed as intrinsic clearance measured per mg protein at 1 uM preincubated for 10 mins followed by reaction initiation measured upto 60 mins in presence of NADPH; type: ADME, Canis lupus familiaris, Microsome; settings: time < 70 min, read-out: CLH; outline: as §2
[11] = Stability in mouse liver microsomes assessed as half life at 1 uM preincubated for 10 mins followed by reaction initiation measured upto 60 mins in presence of NADPH; type: ADME, Microsome; settings: time < 70 min; outline: as §2
[12] = Stability in human liver microsomes assessed as intrinsic clearance measured per mg protein at 1 uM preincubated for 10 mins followed by reaction initiation measured upto 60 mins in presence of NADPH; type: ADME, Microsome; settings: time < 70 min, read-out: CLH; outline: as §2
[13] = AUClast in BALB/c mouse at 5 mg/kg, po measured for 24 hrs by LCMS analysis; type: ADME, organism-based; design: dose 5 mg/kg, time 24 hrs, route po; settings: in vivo
Outline: (§3)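 Male Balb/c mice, 9 per group, dosed intragastrically at 5 mg/kg; the same compounds were also given iv at 2 mg/kg. Blood was drawn into EDTA-K2 tubes at 0.25, 0.5, 1, 2, 4, 6, 8 and 24 h. Plasma proteins were precipitated with acetonitrile containing tolbutamide. Quantification was by LC-MS on a C18 column with a formic acid water/acetonitrile gradient.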

[14] = Stability in rat liver microsomes assessed as half life at 1 uM preincubated for 10 mins followed by reaction initiation measured upto 60 mins in presence of NADPH; type: ADME, Microsome; settings: time < 70 min; outline: as §2
[15] = Stability in monkey liver microsomes assessed as intrinsic clearance measured per mg protein at 1 uM preincubated for 10 mins followed by reaction initiation measured upto 60 mins in presence of NADPH; type: ADME, Macaca mulatta, Microsome; settings: rhesus monkey, time < 70 min, read-out: CLH; outline: as §2
[16] = AUClast in BALB/c mouse at 2 mg/kg, iv measured for 24 hrs by LCMS analysis; type: ADME, organism-based; design: time 24 hrs, dose 2 mg/kg, route iv; settings: in vivo
Outline: (§4)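 Male Balb/c mice, 9 per group, dosed intravenously at 2 mg/kg. Blood was drawn into EDTA-K2 tubes at 0.083, 0.25, 0.5, 1, 2, 4, 6, 8 and 24 h. Plasma was separated by centrifugation at 2000 g for 10 min and precipitated with acetonitrile containing tolbutamide internal standard. Analysis was by LC-MS on a polar C18 column with a water/acetonitrile 0.1% formic acid gradient.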

[17] = Apparent permeability across apical to basal side in MDCK-II cells assessed as compound recovery at 10 uM measured for 120 mins by LC-MS/MS analysis; type: ADME, cell-based, Canis lupus familiaris; settings: dog, read-out: Drug recovery
Outline: (§5)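 MDCK monolayers were grown on Transwell inserts (5 x 10^4 cells/cm²) and used at day 5. Compound at 10 μM in HBSS with 10 mM Hepes, pH 7.40, was dosed apically or basolaterally and incubated at 37±1 °C. Receiver and donor samples were taken at 120 min and quantified by LC-MS/MS against an internal standard. Lucifer yellow passage below 1% confirmed monolayer integrity.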

[18] = Cmax in BALB/c mouse at 5 mg/kg, po measured for 24 hrs by LCMS analysis; type: ADME, organism-based; design: dose 5 mg/kg, time 24 hrs, route po; settings: in vivo; outline: as §3
[19] = Half life in BALB/c mouse at 2 mg/kg, iv measured for 24 hrs by LCMS analysis; type: ADME, organism-based; settings: in vivo; outline: as §4
[20] = Stability in human liver microsomes assessed as half life at 1 uM preincubated for 10 mins followed by reaction initiation measured upto 60 mins in presence of NADPH; type: ADME, Microsome; settings: time < 70 min; outline: as §2
[21] = Oral bioavailability in BALB/c mouse at 5 mg/kg measured for 24 hrs by LCMS analysis; type: ADME, organism-based; settings: in vivo; outline: as §3
[22] = Stability in dog liver microsomes assessed as half life at 1 uM preincubated for 10 mins followed by reaction initiation measured upto 60 mins in presence of NADPH; type: ADME, Canis lupus familiaris, Microsome; settings: time < 70 min; outline: as §2
[23] = Apparent volume of distribution in BALB/c mouse at 2 mg/kg, iv measured for 24 hrs by LCMS analysis; type: ADME, organism-based; settings: in vivo, read-out: Vz; outline: as §4
[24] = Apparent permeability across basal to apical side in MDCK-II cells at 10 uM measured for 120 mins by LC-MS/MS analysis; type: ADME, cell-based, Canis lupus familiaris; settings: dog
Outline: (§6)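 MDCK monolayers were grown on Transwell inserts (5 x 10^4 cells/cm²) and used at day 5. Compound at 10 μM in HBSS with 10 mM Hepes, pH 7.40, was dosed apically or basolaterally and incubated at 37±1 °C. Lucifer yellow passage below 1% confirmed monolayer integrity.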

[25] = Tmax in BALB/c mouse at 5 mg/kg, po measured for 24 hrs by LCMS analysis; type: ADME, organism-based; settings: in vivo; outline: as §3
[26] = Clearance in BALB/c mouse at 2 mg/kg, iv measured for 24 hrs by LCMS analysis; type: ADME, organism-based; settings: in vivo; outline: as §4
[27] = Apparent permeability across apical to basal side in MDCK-II cells at 10 uM measured for 120 mins by LC-MS/MS analysis; type: ADME, cell-based, Canis lupus familiaris; settings: dog; outline: as §6
[28] = Half life in BALB/c mouse at 5 mg/kg, po measured for 24 hrs by LCMS analysis; type: ADME, organism-based; settings: in vivo; outline: as §3
[29] = Apparent permeability across basal to apical side in MDCK-II cells assessed as compound recovery at 10 uM measured for 120 mins by LC-MS/MS analysis; type: ADME, cell-based, Canis lupus familiaris; settings: dog, read-out: Drug recovery; outline: as §5
[30] = Stability in mouse liver microsomes assessed as intrinsic clearance measured per mg protein at 1 uM preincubated for 10 mins followed by reaction initiation measured upto 60 mins in presence of NADPH; type: ADME, Microsome; settings: time < 70 min, read-out: CLH; outline: as §2

T1 sequence (Q06187 2-659 limits assumed): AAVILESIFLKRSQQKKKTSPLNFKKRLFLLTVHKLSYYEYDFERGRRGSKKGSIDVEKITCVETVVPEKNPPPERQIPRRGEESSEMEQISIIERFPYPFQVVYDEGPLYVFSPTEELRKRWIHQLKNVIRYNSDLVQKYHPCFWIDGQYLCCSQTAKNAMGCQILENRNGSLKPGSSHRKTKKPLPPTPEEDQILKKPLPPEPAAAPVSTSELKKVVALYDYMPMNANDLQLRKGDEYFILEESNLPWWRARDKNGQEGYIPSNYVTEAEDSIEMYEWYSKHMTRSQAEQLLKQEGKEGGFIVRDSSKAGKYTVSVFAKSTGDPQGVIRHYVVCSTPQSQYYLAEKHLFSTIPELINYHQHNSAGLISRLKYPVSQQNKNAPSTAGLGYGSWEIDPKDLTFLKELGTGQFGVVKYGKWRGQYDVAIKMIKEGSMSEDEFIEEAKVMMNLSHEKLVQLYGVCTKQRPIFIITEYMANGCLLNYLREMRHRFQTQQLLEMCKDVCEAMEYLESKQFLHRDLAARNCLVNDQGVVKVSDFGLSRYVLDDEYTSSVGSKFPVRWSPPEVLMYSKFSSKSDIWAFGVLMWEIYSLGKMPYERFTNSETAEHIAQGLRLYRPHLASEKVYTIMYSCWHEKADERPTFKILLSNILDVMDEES
T1 sequence (Q96SW2 whole entry partner): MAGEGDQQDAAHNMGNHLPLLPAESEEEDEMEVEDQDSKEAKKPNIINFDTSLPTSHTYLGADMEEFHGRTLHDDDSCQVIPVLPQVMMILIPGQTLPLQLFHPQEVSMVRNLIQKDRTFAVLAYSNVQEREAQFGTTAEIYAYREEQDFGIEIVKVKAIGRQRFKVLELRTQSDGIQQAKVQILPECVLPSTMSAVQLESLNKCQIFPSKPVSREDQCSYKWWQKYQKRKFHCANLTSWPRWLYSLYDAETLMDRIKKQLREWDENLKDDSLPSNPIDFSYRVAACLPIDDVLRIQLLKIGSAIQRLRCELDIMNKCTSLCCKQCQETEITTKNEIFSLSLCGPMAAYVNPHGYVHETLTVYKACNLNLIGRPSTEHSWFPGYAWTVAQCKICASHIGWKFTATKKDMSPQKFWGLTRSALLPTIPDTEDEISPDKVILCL

SMILES: Nc1ncnc2c1c(-c1ccc(Oc3ccccc3)cc1)nn2[C@@H]1CCCN(C(=O)c2cn(CCOCCOCCOCCCc3cccc4c3CN(C3CCC(=O)NC3=O)C4=O)nn2)C1 (some centres undefined)
- solubility [1]: Insoluble
- solubility [2]: Insoluble
- Activity [3]: 28.5%
- Activity [4]: Active

SMILES: Nc1ncnc2c1c(-c1ccc(Oc3ccccc3)cc1)nn2[C@@H]1CCCN(C(=O)c2ccc(-c3ccc(Nc4ccc5c(c4)C(=O)N(C4CCC(=O)NC4=O)C5=O)cc3)cc2)C1 (some centres undefined)
- Activity [5]: 38.4%
- Activity [6]: 38.8%

SMILES: Nc1ncnc2c1c(-c1ccc(Oc3ccccc3)cc1)nn2[C@@H]1CCCN(C(=O)c2ccc(Nc3ccc4c(c3)CN(C3CCC(=O)NC3=O)C4=O)cc2)C1 (some centres undefined)
- Activity [3]: 6.9%
- Activity [7]: 12%

SMILES: Nc1ncnc2c1c(-c1ccc(Oc3ccccc3)cc1)nn2C1CCN(C(=O)Cc2ccc(Nc3ccc4c(c3)CN(C3CCC(=O)NC3=O)C4=O)cc2)CC1 (centres undefined)
- microsomal CLint at 1 µM [8]: 55.9 µL/min/mg
- half-life at 1 µM [9]: 8.91 min
- microsomal CLint at 1 µM [10]: 48.7 µL/min/mg
- half-life at 1 µM [11]: 13 min
- microsomal CLint at 1 µM [12]: 147 µL/min/mg
- AUC(0-t) at 24 h [13]: 103 ng·h/mL
- half-life at 1 µM [14]: 24.8 min
- microsomal CLint at 1 µM [15]: 156 µL/min/mg
- AUC(0-t) at 24 h [16]: 8120 ng·h/mL
- recovery at 2 h, 10 µM [17]: 98.5%
- Cmax [18]: 83.2 ng/mL
- half-life [19]: 296 min
- half-life at 1 µM [20]: 9.46 min
- bioavailability [21]: 0.51%
- half-life at 1 µM [22]: 28.5 min
- Vd [23]: 1.74 L/kg
- Papp B→A at 2 h, 10 µM [24]: 0.25 ×10⁻⁶ cm/s
- Tmax [25]: 30 min
- clearance [26]: 4.08 mL/min/kg
- Papp A→B at 2 h, 10 µM [27]: 0.003 ×10⁻⁶ cm/s
- half-life [28]: 87 min
- recovery at 2 h, 10 µM [29]: 101%
- microsomal CLint at 1 µM [30]: 107 µL/min/mg

SMILES: Nc1ncnc2c1c(-c1ccc(Oc3ccccc3)cc1)nn2[C@@H]1CCCN(C(=O)N2CC3(C2)CN(c2ccc4c(c2)C(=O)N(C2CCC(=O)NC2=O)C4=O)C3)C1 (some centres undefined)
- Activity [3]: 23.1%
- Activity [7]: 24.5%

SMILES: COCCc1ccc(OCC(O)CNC(C)C)cc1 (centres undefined) [METOPROLOL]
- recovery at 2 h, 10 µM [17]: 97.1%
- Papp B→A at 2 h, 10 µM [24]: 11.3 ×10⁻⁶ cm/s
- Papp A→B at 2 h, 10 µM [27]: 21.1 ×10⁻⁶ cm/s
- recovery at 2 h, 10 µM [29]: 95.9%

SMILES: Nc1ncnc2c1c(-c1ccc(Oc3ccccc3)cc1)nn2[C@@H]1CCCN(C(=O)N2CCN(c3ccc4c(c3)C(=O)N(C3CCC(=O)NC3=O)C4=O)CC2)C1 (some centres undefined)
- Activity [3]: 78.4%
- Activity [7]: 79.7%
